Test results taken from ChEMBL document CHEMBL1123644, “Potential antitumor agents. 53. Synthesis, DNA binding properties, and biological activity of perimidines designed as "minimal" DNA-intercalating agents” (J Med Chem, 1987).
Calls of active or inactive are those of the source. No cut-off for these calls is given here.

Legend:
[1] = system: Nucleic Acid; assay: The compound was tested for DNA (from Escherichia coli plasmid pNZ116 ) binding constant to poly[d(A-T)] determined by ethidium bromide displacement; assay type: nucleic-acid assay
Procedure, shortened: (§1)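 Binding constants to poly[d(A-T)] and poly[d(G-C)] were determined by ethidium bromide displacement.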

[2] = system: P388; assay: Optimal dose administered intraperitoneally as a solution in 0.1 mL of 30% v/v ethanol-water on days 1,5 and 9 after intraperitoneal inoculation of 10 e6 P388 leukemia cells; assay type: functional, Mus musculus
[3] = system: Nucleic Acid; assay: The compound was tested for DNA (from Escherichia coli plasmid pNZ116 ) binding constant to poly[d(G-C)] determined by ethidium bromide displacement; assay type: nucleic-acid assay; procedure, shortened: as §1
[4] = system: P388; assay: Percent increase in life span of drug treated tumor( P388 leukemia cells)-bearing animal compared to that of untreated tumor bearing control when treated at optimal dose; Compound inactive at all dose levels up to toxic ones; assay type: functional; details: Mus musculus
[5] = system: L1210; assay: In vitro growth inhibition of murine leukemia L1210 cells after 40 hours exposure.; assay type: functional, cell-based; details: Mus musculus, L1210, 40 h
[6] = The pKa value spectrophotometrically in water at 25 degree Centigrade; assay type: physicochemical
[7] = system: P388; assay: Percent increase in life span of drug treated tumor( P388 leukemia cells)-bearing animal compared to that of untreated tumor bearing control when treated at optimal dose; NA means not active compound inactive at all dose levels up to toxic ones; assay type: functional; details: Mus musculus
[8] = system: P388; assay: Optimal dose administered intraperitoneally as a solution in 0.1 mL of 30% v/v ethanol-water on days 1,5 and 9 after intraperitoneal inoculation of 10 e6 P388 leukemia cells; ND means no data; assay type: functional, Mus musculus
[9] = system: P388; assay: Percent increase in life span of drug treated tumor( P388 leukemia cells)-bearing animal compared to that of untreated tumor bearing control when treated at optimal dose; assay type: functional, Mus musculus
[10] = system: P388; assay: Percent increase in life span of drug treated tumor( P388 leukemia cells)-bearing animal compared to that of untreated tumor bearing control when treated at optimal dose; NA means not active; assay type: functional; details: Mus musculus

Compound | Log K [1] | OD [2] | Log K [3] | IC50 [5] | further results
CN(C)CCNC1=Nc2cccc3cccc(c23)N1 | 5.77 | 65 mg/kg/day | 5.9 | 2.5 µM | ILS [4]: inactive
CN(C)CCCN1C=Nc2cccc3cccc1c23 | – | 150 mg/kg/day | – | 15.3 µM | pKa [6]: 5.1; ILS [7]: inactive
O=C(NCCN1CCCCC1)C1=Nc2cccc3cccc(c23)N1 | – | – | – | 1.3 µM | –
CN(C)CCN1C(=O)c2cccc3cccc(c23)C1=O | 5.46 | – | 5.87 | 1.6 µM | OD [8]: 150 mg/kg/day; ILS [9]: 31%
CN(C)CCSC1=Nc2cccc3cccc(c23)N1 | 5.78 | 150 mg/kg/day | 6.1 | 1.8 µM | pKa [6]: 2.66; ILS [4]: inactive
CN(C)CCNC(=O)CC1=Nc2cccc3cccc(c23)N1 | 5.74 | 65 mg/kg/day | 5.88 | 16.7 µM | ILS [10]: inactive
CN(C)CCNC(=O)C1=Nc2cccc3cccc(c23)N1 | 6.51 | 150 mg/kg/day | 6.51 | 0.44 µM | pKa [6]: 1.74; ILS [4]: inactive
CN(C)CCCNC1=Nc2cccc3cccc(c23)N1 | – | – | – | 4 µM | –
CN(C)CCCNC(=O)CC1=Nc2cccc3cccc(c23)N1 | – | – | – | > 21 µM | –
CN(C)CCCSC1=Nc2cccc3cccc(c23)N1 | – | – | – | 5.7 µM | –
O=C(NCCN1CCOCC1)C1=Nc2cccc3cccc(c23)N1 | – | – | – | 14.1 µM | –
CN(C)CCCCN1C=Nc2cccc3cccc1c23 | – | – | – | 2.2 µM | pKa [6]: 5.3
CN(C)CCCNC(=O)C1=Nc2cccc3cccc(c23)N1 | – | – | – | 0.87 µM | –
CN(C)CCN1C=Nc2cccc3cccc1c23 | 5.17 | 150 mg/kg/day | 5.31 | 20 µM | pKa [6]: 4.64; ILS [4]: inactive
CCN(CC)CCNC(=O)C1=Nc2cccc3cccc(c23)N1 | – | – | – | 1.1 µM | –
CN(C)CCCCN1C(=O)c2cccc3cccc(c23)C1=O | – | – | – | 1.9 µM | –
CN(C)CCNC(=O)C1=Nc2cccc3cncc(c23)N1 | 5.71 | 65 mg/kg/day | 5.88 | 21.7 µM | ILS [4]: inactive
CN(C)CCCCNC(=O)C1=Nc2cccc3cccc(c23)N1 | – | – | – | 1.5 µM | –
